Assay results gathered from unrelated publications.
Protocols differ between the studies behind these lines.

CCOC(=O)c1nnn(-c2cccc(NC(=O)Nc3ccc(Cl)c(Cl)c3)c2)c1C  MIC (Mycolicibacterium fortuitum; microbial growth, broth dilution; ATCC6841; 48 h): > 64 µg/mL
CC(C(=O)N1CCCC1)c1cccc(C(OC(=O)N2CCCC2)c2ccccc2)c1 (stereo not shown)  IC50 (CCRF-CEM; cell growth or viability; 72 h): 42000 nM
COC(=O)c1cc(-c2cccc(NC(=S)Nc3ccc(C#N)cc3)c2)on1  MIC (Mycolicibacterium fortuitum; microbial growth, broth dilution; ATCC6841; 48 h): 64 µg/mL
CC(C(=O)NCc1ccccc1)c1cccc(C(OC(=O)NCc2ccccc2)c2ccccc2)c1 (stereo not shown)  IC50 (CCRF-CEM; cell growth or viability; 72 h): 2700 nM
COC(=O)c1cc(-c2cccc(NC(=S)Nc3ccccc3Cl)c2)on1  MIC (Mycolicibacterium fortuitum; microbial growth, broth dilution; ATCC6841; 48 h): > 64 µg/mL
CO[C@H]1/C=C/O[C@@]2(C)Oc3c(C)c(O)c4c(O)c(c(/C=N/N5CCN(C)CC5)c(O)c4c3C2=O)NC(=O)/C(C)=C\C=C\[C@H](C)[C@H](O)[C@@H](C)[C@@H](O)[C@@H](C)[C@H](OC(C)=O)[C@@H]1C  MIC (Mycobacterium marinum; microbial growth; ATCC927): < 0.2 µg/mL
COC(=O)c1cc(-c2cccc(NC(=O)Nc3ccc(F)cc3)c2)on1  MIC (Mycolicibacterium fortuitum; microbial growth, broth dilution; ATCC6841; 48 h): > 64 µg/mL
Cc1ccnc2c1NC(=O)c1cccnc1N2C1CC1  IC90 (Human immunodeficiency virus 1; viral replication, inhibitor; human PBMC; clinical isolate): 227 nM
COc1ccc(C=NNC(=S)Nc2ccc(C#N)cc2)cc1  IC50 (CCRF-CEM; cell growth or viability; 72 h): > 200 µg/mL
CCOC(=O)c1c(CSc2ccccc2)n(C)c2cc(Br)c(O)c(CN(C)C)c12.Cl.O  MIC50 (Cowpox virus; microbial growth): > 20 µg/mL
COC(=O)c1cc(-c2cccc(NC(=O)Nc3ccccc3F)c2)on1  MIC (Mycolicibacterium fortuitum; microbial growth, broth dilution; ATCC6841; 48 h): > 64 µg/mL
Nc1nc2c(ncn2COCCO)c(=O)[nH]1  MIC50 (Cowpox virus; microbial growth): 250 µM
COC(=O)c1cc(-c2cccc(NC(=S)Nc3cccc(Br)c3)c2)on1  MIC (Mycolicibacterium fortuitum; microbial growth, broth dilution; ATCC6841; 48 h): > 64 µg/mL
Nc1ccn(C[C@@H](CO)OCP(=O)(O)O)c(=O)n1  IC50 (Cowpox virus; viral replication): 30000 nM
[H]/N=C(/N)N[C@H]1[C@H](O)[C@@H](O)[C@H](O[C@@H]2O[C@@H](C)[C@](O)(C=O)[C@H]2O[C@@H]2O[C@@H](CO)[C@H](O)[C@@H](O)[C@@H]2NC)[C@@H](N/C(N)=N\[H])[C@@H]1O  MIC (Mycolicibacterium fortuitum; microbial growth; ATCC6841): 50 µg/mL
CC(C)CN(C[C@@H](O)[C@H](Cc1ccccc1)NC(=O)O[C@H]1CO[C@H]2OCC[C@H]21)S(=O)(=O)c1ccc(N)cc1  IC50 (Human immunodeficiency virus 1; viral replication; MT4): 3.2 nM
N#Cc1ccc(NC(=S)NN=Cc2ccc(O)cc2)cc1  IC50 (CCRF-CEM; cell growth or viability; 72 h): 107 µg/mL
CO[C@H]1/C=C/O[C@@]2(C)Oc3c(C)c(O)c4c(O)c(c(/C=N/N5CCN(C)CC5)c(O)c4c3C2=O)NC(=O)/C(C)=C\C=C\[C@H](C)[C@H](O)[C@@H](C)[C@@H](O)[C@@H](C)[C@H](OC(C)=O)[C@@H]1C  MIC (Mycobacterium marinum; microbial growth; 5 days): < 0.78 µM
Nc1ccn(C[C@@H](CO)OCP(=O)(O)O)c(=O)n1  MIC50 (Cowpox virus; microbial growth): 22 µM
